# EBI2 antag: blocks human EBI2 receptor beta-arrestin signaling | 0.81% of 360,000 active | EBI2 beta-arrestin recruitment, luminescence, 7a,25-OHC stimulated | inhibition, % at 5 µM | AID 651636; in the data active means inhibition above about 38%;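 further: enzyme fragment complementation signal reports receptor beta-arrestin coupling in cells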
# Target sequence (P32249 whole entry, looked up, the tested form may be a part): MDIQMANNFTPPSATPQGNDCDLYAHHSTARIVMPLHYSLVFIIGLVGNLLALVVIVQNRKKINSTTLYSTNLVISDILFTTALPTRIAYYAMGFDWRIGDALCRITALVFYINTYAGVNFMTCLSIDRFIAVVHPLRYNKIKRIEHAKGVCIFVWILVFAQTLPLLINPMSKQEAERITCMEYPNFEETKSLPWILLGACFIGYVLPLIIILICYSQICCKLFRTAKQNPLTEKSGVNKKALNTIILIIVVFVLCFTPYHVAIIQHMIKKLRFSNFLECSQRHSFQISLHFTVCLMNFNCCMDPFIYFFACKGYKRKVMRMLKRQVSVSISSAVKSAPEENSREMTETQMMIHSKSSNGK
# CXCR6 block: blocks human CXCR6 beta-arrestin recruitment; inhibition, % at 20 µM; CHO-K1 PathHunter CXCR6 beta-arrestin, luminescence; AID 602244; O00574; 0.36% of 360,000 active; in the data active means inhibition above about 34%, passing the limit was not always enough;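 further: antagonist mode with CXCL16 agonist at 10 nM final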
# APJ antag: APJ receptor antagonism; P35414; CHO-K1 APJ beta-arrestin complementation, luminescence; inhibition, % at 20 µM; 0.32% of 330,000 active; AID 2521;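 active means inhibition above about 40% at 20 µM, limit read from the data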;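 further: cells challenged with 10 nM apelin-13 agonist together with compound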
# APJ agonist: activates the human apelin receptor APJ; P35414; CHO-K1 APJ PathHunter beta-arrestin, luminescence; 0% DMSO wells, 100% apelin; activation, % at 20 µM; 0.11% of 330,000 active; AID 2520;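 active means activation more than six SD over the plate average, tested at 20 µM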
#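 Test system: CHO-K1 APJ beta-arrestin complementation cell line | Compound: Single test compound dose, 20 µM final, 1% DMSO | Incubation: Compound 90 min 25 °C, reagent 1 h | Measured by: beta-gal luminescence | Read-out basis: APJ–arrestin association signal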
# CCR6 antagonist: CCR6 (human) receptor antagonism; AID 493098; CHO-K1 CCR6 PathHunter beta-arrestin, luminescence, CCL20-stimulated; 0.49% of 340,000 active; P51684; inhibition, % at 20 µM;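 active means compounds whose inhibition of the agonist-driven luminescence signal at 20 µM reaches about 50%, limit read from the data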;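 further: cells stimulated with CCL20 at 14 nM final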
# APJ antag conf: APJ receptor antagonism confirmation | shares compounds with APJ antag | APJ beta-arrestin recruitment, luminescence, antagonist mode | inhibition, % at 20 µM | 66% of 950 active | AID 2766; in the data active means inhibition above about 50%
# Numbers stand for hits; . = inactive; / = no result given. Shown are actives, neighbours in structure and some others; about 1.5% of the full set was active somewhere.
SMILES,EBI2 antag,CXCR6 block,APJ antag,APJ agonist,CCR6 antagonist,APJ antag conf
c1ccc(CNc2nc(-c3ccccc3)nc3ccccc23)cc1,.,.,.,.,.,/
COc1ccc(N=Nc2ccc(O)c3ncccc23)cc1,.,.,46,.,.,84
Cc1ccsc1/C=N/NC(=O)CNC(=O)c1ccc(S(=O)(=O)N(C)C)cc1,.,.,.,.,.,/
COc1cc(O)c2c(c1)COC2=O,.,.,44,.,.,.
COc1ccccc1CNC(=O)N/C=C/c1ccc(Cl)cc1,.,.,.,.,.,/
Cc1ccc(C2Cc3cc(O)c(O)cc3CN2)cc1 (configuration not stated),.,.,.,.,.,/
COc1cccc(N=Nc2ccc(O)c3ncccc23)c1,.,90,66,.,60,96
O=C(COC(=O)c1cnccn1)c1ccc(Cl)c([N+](=O)[O-])c1,.,54,91,.,87,140
O=C(COC(=O)c1cccnc1)c1ccc(Cl)c(Cl)c1,.,.,85,.,81,78
CC(C)c1ccc(NC(=S)Nc2ccc3[nH]c(=O)[nH]c3c2)cc1,.,.,.,.,.,/
C=CCn1c(SCC(=O)NCCOC)nnc1-c1cc2c(s1)CCC(CC)C2 (configuration not stated),.,.,.,.,.,/
COc1cc(/C=C2/C(=O)N(c3ccc(C(=O)O)cc3)N=C2C)cc(OC)c1O,.,40,59,.,69,95
C[C@@H]1CNC(=O)c2c(C(=O)N[C@@H](Cc3c[nH]c4ccccc34)C(=O)OC(C)(C)C)ncn21,.,.,/,/,/,/
Clc1ccc(NCc2nnc3n2CCCCC3)cc1,.,.,58,.,.,.
O=[N+]([O-])c1cccc(/C=N/Nc2nc(NCc3ccccc3)nc(N3CCOCC3)n2)c1O,76,95,76,.,107,124
N#CC1=C(N)C(C#N)(C#N)C(c2cccnc2)C2CN(C(=O)OCc3ccccc3)CC=C12 (configuration not stated),.,.,50,.,53,.
O=C(Nc1cccc([N+](=O)[O-])c1)Nc1cccc([N+](=O)[O-])c1,.,.,.,.,.,/
CC(C)n1cc(/C(N)=N/O)c(=O)n(Cc2ccccc2)c1=O,.,.,.,.,.,/
N#CC(c1ccc(Cl)cc1)c1ccc2c(C(F)(F)F)cc(C(F)(F)F)nc2n1 (configuration not stated),.,45.0,46.7,.,56.3,75.9
CCCCCn1c(N)c(C#N)c2nc3ccccc3nc21,.,.,.,.,.,/
Oc1ccc2ccccc2c1N=Nc1ccccc1F,.,.,.,.,.,/
Oc1ccc2ccccc2c1N=Nc1ccccn1,.,41,75,.,63,97
Cc1nn(CCC(=O)NNC(=S)Nc2ccc([N+](=O)[O-])cc2)c(C)c1[N+](=O)[O-],.,.,49,.,.,87
CNC(=S)N(CCc1c(C)[nH]c2ccc(C)cc12)Cc1cccnc1,.,.,.,.,.,/
CCOC(=O)c1c(C)nc2sc(C(=O)Nc3ccccc3)c(N)c2c1-c1ccc(OC)cc1,.,.,41,.,.,.
SMILES,EBI2 antag,CXCR6 block,APJ antag,APJ agonist,CCR6 antagonist,APJ antag conf
Cc1nc(SCc2nc3ccc(Br)cc3[nH]2)c2oc3ccccc3c2n1,.,.,.,.,.,/
CCCCCCCCCCCCCCCC[N+](C)(C)CCN(Cc1ccc(OC)cc1)c1ncccn1,.,.,51,.,65,.
O=C(COC(=O)c1ccccc1F)c1ccc(-n2nncc2-c2ccco2)cc1,.,.,41.3,.,.,.
CC1(C)Oc2ccc3ccc(=O)oc3c2/C(=C/NNC(N)=O)C1=O,.,.,50,.,71,62
COc1cc2c(cc1OC)C1(CCCC1)CNC2c1cccc([N+](=O)[O-])c1 (configuration not stated),.,63,47,.,78,78
Cc1ccccc1N=Nc1ccc(O)c2ncccc12,.,.,/,/,.,/
CCOC(=O)C1=C(C)N=c2s/c(=C/c3cccc([N+](=O)[O-])c3O)c(=O)n2C1c1ccccc1 (configuration not stated),.,.,49.5,.,70.8,98.7
O=C(COc1ccc2ccccc2c1)N1CCCC1,.,.,.,.,.,/
CCc1ccc(N2CC(C(=O)Nc3nnc(CC)s3)CC2=O)cc1 (configuration not stated),.,.,62,.,.,.
COc1cc(/C=C2/SC(=S)N(Cc3ccccc3)C2=O)ccc1OCC(=O)O,.,.,.,.,.,/
CC(C)(C)OC(=O)C[C@@H]1C/C=C\C[C@H](CC(=O)N(CCO)Cc2ccccc2)C(=O)NC[C@@H](c2ccccc2)OC1=O,.,56,54,.,56,100
CSc1ccccc1C(=O)NC1CCCCCC1,.,.,46,.,.,.
N#C/C(=N/Nc1ccc([N+](=O)[O-])cc1)C(=N)N1CCCCC1,.,.,/,/,.,/
CCC[N+](CC#Cc1ccccc1)(CCC)CC(=O)c1ccc(Cl)cc1,.,.,60,.,.,53
O=C(CCC(=O)Nc1nnc(C2CCCCC2)s1)Nc1ccc(F)cc1,.,.,.,.,.,/
Cc1cccc(C)c1C(=NCCCN(C)C)c1ccccc1,.,.,.,.,.,/
COc1ccccc1NC(=O)NC1(C(=O)NCC2CCCO2)CCCCC1 (configuration not stated),.,.,.,.,.,/
Cn1c(N)c(C(=O)c2ccc(F)cc2F)c(=O)n(C)c1=O,.,.,.,.,.,/
COc1cc(Cl)cc(/C=C/c2ccc3cccc(O)c3n2)c1OC,.,.,41.3,.,.,.
CCSC1(SCC)N=C(N)C2(C#N)C(c3ccccc3)NC3=C(CCC3)C12C#N (configuration not stated),.,.,.,.,.,/
COc1cc(SC)ccc1C(=O)OCC(=O)NCC(C)C,.,.,41,.,.,.
CSc1ccc(/C=C(\C#N)C(=O)NC2CCCCC2C)cc1 (configuration not stated),.,.,.,.,.,/
O=C(NC(c1ccccc1)c1ccc2ccccc2n1)C1CCN(CCOc2ccc(Cl)cc2Cl)CC1 (configuration not stated),.,.,/,/,/,/
COc1cccc(N=Nc2ccc3cccnc3c2O)c1,.,.,61,.,.,61
CCc1ccc(NC(=O)c2ccc(C3SCC(=O)N3CCc3ccccc3)cc2)cc1 (configuration not stated),.,.,62,.,.,.
COc1cc(/C=N/n2c(=S)[nH]nc(C)c2=O)cc([N+](=O)[O-])c1O,.,.,.,.,.,/
CSc1cc(-c2ccc(Cl)cc2)c(C(=O)NN)s1,.,.,.,.,.,/

# Source: PubChem
